From ChEMBL document CHEMBL1138429, “Novel carbazole derivatives as NPY Y1 antagonists” (Bioorg Med Chem Lett, 2007)

Legend:
[1] = target: T1, Neuropeptide Y receptor type 1 (Homo sapiens, UniProt P25929); test: Displacement of [125]peptide YY from human recombinant Y1 receptor expressed in CHO cells; type: cell-based
T1 sequence (P25929 whole entry): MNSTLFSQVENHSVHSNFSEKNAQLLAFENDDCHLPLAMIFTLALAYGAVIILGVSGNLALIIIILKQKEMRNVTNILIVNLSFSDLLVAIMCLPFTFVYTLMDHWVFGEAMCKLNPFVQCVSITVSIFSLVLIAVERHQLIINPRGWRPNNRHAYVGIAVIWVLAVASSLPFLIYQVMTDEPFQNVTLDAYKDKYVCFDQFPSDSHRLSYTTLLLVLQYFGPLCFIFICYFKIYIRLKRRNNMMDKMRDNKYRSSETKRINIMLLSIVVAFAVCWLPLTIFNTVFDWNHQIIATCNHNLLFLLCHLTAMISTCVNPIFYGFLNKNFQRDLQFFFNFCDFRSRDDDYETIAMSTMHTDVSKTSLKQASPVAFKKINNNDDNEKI

[2] = Ratio of drug level in […] plasma in Sprague-Dawley rat at 1 mg/kg, iv after 5 mins; type: ADME, organism-based; design: dose 1 mg/kg, route intravenous
Method in brief: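 Brain penetration was assessed in male Sprague–Dawley rats dosed iv at 1 mg/kg in DMSO/PEG400/H2O 5:50:45 solution. The partition ratio was measured 5 min after dosing.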

[3] = Oral bioavailability in Sprague-Dawley rat at 5 mg/kg, po; type: ADME, organism-based; conditions: in vivo
Method in brief: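 Male Sprague–Dawley rats received 5 mg/kg orally as a methocel suspension. F was calculated from the normalised AUC against the iv (1 mg/kg) dose.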

[4] = Ratio of drug level in […] plasma in Sprague-Dawley rat at 1 mg/kg, iv after 5 mins; conditions: in vivo
[5] = Plasma clearance in Sprague-Dawley rat at 1 mg/kg, iv; type: ADME, organism-based; design: dose 1 mg/kg, route intravenous
Method in brief: (§1)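 Male Sprague–Dawley rats given 1 mg/kg iv as a solution in DMSO/PEG400/H2O 5:50:45. Clearance, half-life, volume of distribution and AUC were derived from the post-dose profile.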

[6] = Half life in Sprague-Dawley rat at 1 mg/kg, iv; type: ADME, organism-based; design: dose 1 mg/kg, route intravenous; conditions: in vivo; method in brief: as §1

Structure (SMILES)	IC50 [1] [nM]	other results
CN1CCN(C(=O)c2cc(Oc3ccc(Cl)cc3)c3c(c2)c2ccccc2n3C[C@@H]2CCNC[C@H]2F)CC1	53	
O=C(c1cc(Oc2ccc(Cl)cc2)c2c(c1)c1ccccc1n2C[C@@H]1CCNC[C@@H]1F)N1CCc2nc[nH]c2C1	2880	
CN1CCN(C(=O)c2cc(Oc3ccc(Cl)cc3)c3c(c2)c2ccccc2n3C[C@@H]2CCN(C)C[C@H]2F)CC1	95	blood plasma ratio at 5 min [2]: 8.2
CN1CCN(C(=O)c2cc(Oc3ccc(Cl)cc3)c3c(c2)c2ccccc2n3CC2CCN(CC(=O)N(C)C)CC2)CC1	14	
CCN1CCCC1CNC(=O)c1cc(Oc2ccc(Cl)cc2)c2c(c1)c1ccccc1n2C[C@@H]1CCNC[C@H]1F (stereo partly specified)	263	
CN1CCCC1CCNC(=O)c1cc(Oc2ccc(Cl)cc2)c2c(c1)c1ccccc1n2C[C@@H]1CCNC[C@H]1F (stereo partly specified)	1860	
CN1CCN(C(=O)c2cc(Oc3ccc(Cl)cc3)c3c(c2)c2ccccc2n3CC2CCNCC2)CC1	16	bioavailability [3]: 0%; Ratio [4]: 0.12
O=C(c1cc(Oc2ccc(Cl)cc2)c2c(c1)c1ccccc1n2C[C@@H]1CCNC[C@@H]1F)N1CCN(CC(F)(F)F)CC1	9770	
CN1CCN(C(=O)c2cc(Oc3ccc(Cl)cc3)c3c(c2)c2ccccc2n3CC2CCCNC2)CC1 (stereo unspecified)	107	
CN(C)C1CCN(C(=O)c2cc(Oc3ccc(Cl)cc3)c3c(c2)c2ccccc2n3C[C@@H]2CCNC[C@H]2F)C1 (stereo partly specified)	467	
CN(C)CCNC(=O)c1cc(Oc2ccc(Cl)cc2)c2c(c1)c1ccccc1n2C[C@@H]1CCNC[C@H]1F	50	
CN(C)C(=O)c1cc(Oc2ccc(Cl)cc2)c2c(c1)c1ccccc1n2C[C@@H]1CCNC[C@H]1F	12000	
O=C(c1cc(Oc2ccc(Cl)cc2)c2c(c1)c1ccccc1n2C[C@@H]1CCNC[C@H]1F)N1CCN(C2CC2)CC1	871	
CN1CCN(C(=O)c2cc(Oc3ccc(Cl)cc3)c3c(c2)c2ccccc2n3CCCN2CCCCC2)CC1	50	
CN(C)CCN(C)C(=O)c1cc(Oc2ccc(Cl)cc2)c2c(c1)c1ccccc1n2C[C@@H]1CCNC[C@H]1F	191	
O=C(c1cc(Oc2ccc(Cl)cc2)c2c(c1)c1ccccc1n2C[C@@H]1CCNC[C@@H]1F)N1CCn2ccnc2C1	1910	
CN1CCC(Cn2c3ccccc3c3cc(C(=O)N4CCN(C)CC4)cc(Oc4ccc(Cl)cc4)c32)CC1	11	blood plasma ratio at 5 min [2]: 0.8
O=C(c1cc(Oc2ccc(Cl)cc2)c2c(c1)c1ccccc1n2C[C@@H]1CCNC[C@@H]1F)N1CCC(O)CC1	7760	
CN1CCN(C(=O)c2cc(Oc3ccc(Cl)cc3)c3c(c2)c2ccccc2n3C[C@@H]2CCN(C)C[C@@H]2F)CC1	28	clearance [5]: 15 mL/min/kg; bioavailability [3]: 19%; half-life [6]: 11 h; blood plasma ratio at 5 min [2]: 4.2
CN1CCN(C(=O)c2cc(Oc3ccc(Cl)cc3)c3c(c2)c2ccccc2n3C[C@@H]2CCN(C3CC3)C[C@@H]2F)CC1	186	
CN1CCN(C(=O)c2cc(Oc3ccc(Cl)cc3)c3c(c2)c2ccccc2n3CC2=C(F)CNCC2)CC1	43	
CN1CCN(C(=O)c2cc(Oc3ccc(Cl)cc3)c3c(c2)c2ccccc2n3C[C@@H]2CCNC[C@@H]2F)CC1	51	
O=C(c1cc(Oc2ccc(Cl)cc2)c2c(c1)c1ccccc1n2C[C@@H]1CCNC[C@@H]1F)N1CCN(CCO)CC1	832	
